The record followed here is ChEMBL document CHEMBL1157985, “Antiplasmodial and cytotoxic activity of natural bisbenzylisoquinoline alkaloids” (J Nat Prod, 1999).

Experiment [1] deals with KB. Kind of experiment: Cytotoxicity against human KB cells after 72 hrs by SRB assay. The format is functional. The conditions noted are these: read-out: ED50 (the source's name). The gist of the method: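 KB-3 cells grown in DMEM with 10% FBS at 37 °C and 5% CO₂ to 60–70% confluence, then used 1 day after a medium change. Samples were dissolved in DMSO and serially diluted in 10% aqueous DMSO. 5×10⁴ cells were exposed for 72 h at 37 °C, then TCA-fixed, stained with 0.4% SRB and read at 515 nm. Zero-day control was subtracted and values expressed relative to solvent control; ED50 by nonlinear regression.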

The test system of experiment [2] is Plasmodium falciparum. Briefly: Antiplasmodial activity against chloroquine-sensitive Plasmodium falciparum D6 infected human erythrocytes as [3H]hypoxanthine uptake after 24 hrs. The format is functional, organism-based. The method in brief: (§1)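 P. falciparum (D6, W2) cultured in type A+ human erythrocytes, RPMI-1640 with NaHCO3, HEPES and 10% heat-inactivated human plasma, 37 °C under 5% O2/5% CO2/90% N2. Infected red cells at 0.5-1.0% parasitemia, 1.0% hematocrit exposed to compound, duplicate seven-point series, 24 h; then 0.5 μCi [3H]hypoxanthine per well for 18 h more. Filter harvest, scintillation counting; IC50 by nonlinear regression versus zero-drug controls.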

The nature of experiment [3]: Selectivity index, ratio of ED50 for human KB cells to IC50 for chloroquine-resistant Plasmodium falciparum W2. It is filed as functional.
Experiment [4] relates to Plasmodium falciparum. Briefly: Antiplasmodial activity against chloroquine-resistant Plasmodium falciparum W2 infected human erythrocytes as [3H]hypoxanthine uptake after 24 hrs. It is filed as functional, organism-based. The gist of the method:
as §1

Experiment [5] in a line: Selectivity index, ratio of ED50 for human KB cells to IC50 for […] Plasmodium falciparum D6. The format is functional.

Each structure is given as a SMILES string.

As for `COc1ccc2cc1Oc1cc3c(cc1OC)CCN(C(C)=O)[C@H]3Cc1ccc(cc1)Oc1c3c(cc4c1[C@@H](C2)N(C)CC4)OCO3`, the EC50 in experiment [1] worked out at 13600 nM. The IC50 was 1910 nM in experiment [2] and 1050 nM in experiment [4]. The “Selectivity Index” value in experiment [3] came out at 13.
Take `COc1ccc2cc1Oc1ccc(cc1)C[C@H]1c3cc(c(OC)cc3CCN1C)Oc1c(O)c(OC)cc3c1[C@@H](C2)NCC3`: the EC50 in experiment [1] was 10400 nM. Besides, the IC50 in experiment [2] was 115 nM; in experiment [4], 210 nM. Besides, the “Selectivity Index” value in experiment [3] worked out at 50; in experiment [5], 92.
Regarding `COc1ccc2cc1Oc1cc3c(cc1OC)CCN(C)[C@@H]3Cc1ccc(cc1)Oc1c(O)c(OC)cc3c1[C@@H](C2)N(C)CC3`, the EC50 in experiment [1] was found to be 7700 nM. Further, the IC50 in experiment [2] is 128 nM; in experiment [4], 387 nM. Also, the “Selectivity Index” value in experiment [3] was found to be 20; in experiment [5] it was 60.
Take `COc1cc2c3cc1Oc1c(OC)c(OC)cc4c1[C@@H](Cc1ccc(O)c(c1)Oc1ccc(cc1)C[C@@H]3N(C)CC2)N(C)CC4` [BERBAMINE]: the EC50 in experiment [1] amounted to 9210 nM. The IC50 in experiment [2] was found to be 128 nM; in experiment [4] it was 313 nM. For the same compound, the “Selectivity Index” value in experiment [3] was found to be 29; in experiment [5], 72.
Take `COc1ccc2cc1Oc1ccc(cc1)C[C@H]1c3c(cc(O)c4c3Oc3cc5c(cc3O4)CCN(C)[C@H]5C2)CCN1C`: in experiment [1], the EC50 is 6000 nM. In experiment [2], this compound displayed an IC50 of 30 nM. Also, the “Selectivity Index” value in experiment [3] is reported as 54; in experiment [5] it was 200.
In the case of `C=C[C@H]1CN2CC[C@H]1C[C@H]2[C@H](O)c1ccnc2ccc(OC)cc12` [QUININE], the EC50 in experiment [1] was above 55400 nM. Besides, the figures for the IC50 in experiment [2] and in experiment [4] were 23.4 nM and 250 nM, respectively. In addition, the entries for the “Selectivity Index” value in experiment [3] and in experiment [5] were above 222 and above 285, respectively.
In the case of `COc1ccc(C[C@H]2c3cc(Oc4cc(OC)c(OC)cc4C[C@H]4c5cc(O)c(OC)cc5CCN4C)c(OC)cc3CCN2C)cc1O`, the EC50 in experiment [1] was above 29900 nM. Besides, the figures for the IC50 in experiment [2] and in experiment [4] were 61 nM and 164 nM, respectively. In addition, the “Selectivity Index” value was above 180 in experiment [3] and above 490 in experiment [5].
The corresponding values for `COc1ccc2cc1Oc1ccc(cc1)C[C@H]1c3c(cc(OC)c(OC)c3Oc3cc4c(cc3OC)CCN[C@@H]4C2)CCN1C` are 9900 nM, 75 nM, 154 nM, 64 and 130.
In the case of `C[C@@H]1CC[C@H]2[C@@H](C)C(=O)O[C@@H]3O[C@@]4(C)CC[C@@H]1[C@]32OO4` [ARTEMISININ], the EC50 in experiment [1] is above 70900 nM. Further, the IC50 worked out at 15.1 nM in experiment [2] and 14.6 nM in experiment [4]. Also, the “Selectivity Index” value in experiment [3] is above 4860; in experiment [5] it was above 4680.
Regarding `COc1cc2c3c4c1Oc1cc5c(cc1O4)[C@H](Cc1ccc(O)c(c1)Oc1ccc(cc1)C[C@@H]3N(C)CC2)N(C)CC5` [COCSULINE], in experiment [1], the EC50 was determined as 10000 nM. Moreover, the values for the IC50 in experiment [2] and in experiment [4] were 87 nM and 502 nM, respectively. The “Selectivity Index” value in experiment [5] came out at 110.
For the compound `CCN(CC)CCCC(C)Nc1ccnc2cc(Cl)ccc12` (centres undefined) [CHLOROQUINE], the EC50 in experiment [1] was found to be 33700 nM.
`OC(c1cc(C(F)(F)F)nc2c(C(F)(F)F)cccc12)C1CCCCN1` (centres undefined) [MEFLOQUINE]: the EC50 in experiment [1] worked out at 8430 nM. For the same compound, the “Selectivity Index” value in experiment [3] stood at 1080; in experiment [5], 465. This compound also displayed an IC50 in experiment [4] of 7.78 nM.
As for `COc1ccc2cc1Oc1ccc(cc1)C[C@H]1c3cc(c(OC)cc3CCN1C)Oc1c(OC)c(OC)cc3c1[C@@H](C2)NCC3`, it took 106 nM to reach half-maximal inhibition in experiment [2] (IC50). In addition, the “Selectivity Index” value in experiment [5] stood at 95.
